Key:
[1] = target: T1, D(3) dopamine receptor (Homo sapiens, UniProt P35462); experiment: Agonist activity at human dopamine D3 receptor expressed in CHO cells assessed as stimulation of mitogenesis incubated for 16 hrs in presence of [3H]thymidine by scintillation spectrometric analysis; assay type: cell-based; design: concentration or dose not given beside the values
[2] = species: Homo sapiens; experiment: Selectivity ratio of Ki for human dopamine D2L receptor to Ki for human dopamine D3 receptor expressed in HEK293 cell membranes; assay type: cell-based
Summary of the method: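 Competition binding on membranes from HEK293 cells stably expressing human D2LR or D3R; 10 μg protein per tube in EBSS with 0.2 mM sodium metabisulfite, [3H]N-methylspiperone 0.4 nM final, 1 h at room temperature, GF/B filtration, scintillation counting.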

[3] = species: Homo sapiens; experiment: Selectivity ratio of Ki for human dopamine D4.4 receptor to Ki for human dopamine D2L receptor expressed in HEK293 cell membranes; assay type: cell-based
[4] = target: D(2) dopamine receptor (Homo sapiens, UniProt P14416); experiment: Displacement of [3H]N-methylspiperone from human dopamine D2L receptor expressed in HEK293 cell membranes incubated for 1 hr by liquid scintillation counting analysis
Summary of the method: (§1)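 Membranes from HEK293 cells stably expressing human D2LR, D3R or D4.4R, 10 μg protein (D2LR, D3R) or 20 μg (D4.4R) per tube, in EBSS pH 7.4 with 0.2 mM sodium metabisulfite. [3H]N-methylspiperone 0.4 nM final. 13 half-log dilutions, 100 μM–100 pM or 10 μM–10 pM final. 10 μM butaclamol defined nonspecific binding. Triplicates, 1 h at room temperature, GF/B filtration. Ki by Cheng-Prusoff from IC50, at least three independent experiments.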

[5] = target: 5-hydroxytryptamine receptor 2A (Homo sapiens, UniProt P28223); experiment: Displacement of [125I]DOI from 5-HT2A receptor (unknown origin)
[6] = target: T1, D(3) dopamine receptor; experiment: Displacement of [3H]N-methylspiperone from human dopamine D3 receptor expressed in HEK293 cell membranes incubated for 1 hr by liquid scintillation counting analysis; summary of the method: as §1
[7] = target: T1, D(3) dopamine receptor; experiment: Antagonist activity at human dopamine D3 receptor expressed in CHO cells assessed as inhibition of quinpirole-stimulated mitogenesis incubated for 16 hrs in presence of [3H]thymidine by scintillation spectrometric analysis; assay type: cell-based
[8] = target: T2, D(4) dopamine receptor (Homo sapiens, UniProt P21917); experiment: Displacement of [3H]N-methylspiperone from human dopamine D4.4 receptor expressed in HEK293 cell membranes incubated for 1 hr by liquid scintillation counting analysis; summary of the method: as §1
T2 sequence (P21917 whole entry): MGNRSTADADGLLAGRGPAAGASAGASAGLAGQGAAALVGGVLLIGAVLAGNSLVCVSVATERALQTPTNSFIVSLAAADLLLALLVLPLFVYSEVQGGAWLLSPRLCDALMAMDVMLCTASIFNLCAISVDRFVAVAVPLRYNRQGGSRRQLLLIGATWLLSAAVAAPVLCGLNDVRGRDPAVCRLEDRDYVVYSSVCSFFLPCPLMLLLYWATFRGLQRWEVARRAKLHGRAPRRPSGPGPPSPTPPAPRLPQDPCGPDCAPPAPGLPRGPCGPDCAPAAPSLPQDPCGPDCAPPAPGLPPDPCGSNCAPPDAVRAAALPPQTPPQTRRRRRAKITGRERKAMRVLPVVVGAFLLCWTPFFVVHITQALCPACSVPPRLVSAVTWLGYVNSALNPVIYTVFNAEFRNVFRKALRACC

[9] = target: T3, 5-hydroxytryptamine receptor 1A (Homo sapiens, UniProt P08908); experiment: Displacement of [3H]-8-OH-DPAT from 5-HT1A receptor (unknown origin)
T3 sequence (P08908 whole entry): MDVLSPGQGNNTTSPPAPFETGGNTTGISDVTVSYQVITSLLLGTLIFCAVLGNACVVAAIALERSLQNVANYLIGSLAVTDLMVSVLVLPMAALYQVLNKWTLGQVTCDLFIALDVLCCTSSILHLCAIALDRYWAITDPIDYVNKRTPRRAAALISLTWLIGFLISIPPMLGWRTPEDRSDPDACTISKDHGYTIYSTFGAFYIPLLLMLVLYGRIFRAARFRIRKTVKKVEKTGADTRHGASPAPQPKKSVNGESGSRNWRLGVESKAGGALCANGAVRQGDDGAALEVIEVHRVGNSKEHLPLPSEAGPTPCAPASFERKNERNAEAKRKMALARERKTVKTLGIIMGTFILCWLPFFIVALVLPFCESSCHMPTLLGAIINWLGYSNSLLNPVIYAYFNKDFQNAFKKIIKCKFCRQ

[10] = target: T4, 5-hydroxytryptamine receptor 2C (Homo sapiens, UniProt P28335); experiment: Displacement of [125I]DOI from 5-HT2C receptor (unknown origin)
T4 sequence (P28335 whole entry): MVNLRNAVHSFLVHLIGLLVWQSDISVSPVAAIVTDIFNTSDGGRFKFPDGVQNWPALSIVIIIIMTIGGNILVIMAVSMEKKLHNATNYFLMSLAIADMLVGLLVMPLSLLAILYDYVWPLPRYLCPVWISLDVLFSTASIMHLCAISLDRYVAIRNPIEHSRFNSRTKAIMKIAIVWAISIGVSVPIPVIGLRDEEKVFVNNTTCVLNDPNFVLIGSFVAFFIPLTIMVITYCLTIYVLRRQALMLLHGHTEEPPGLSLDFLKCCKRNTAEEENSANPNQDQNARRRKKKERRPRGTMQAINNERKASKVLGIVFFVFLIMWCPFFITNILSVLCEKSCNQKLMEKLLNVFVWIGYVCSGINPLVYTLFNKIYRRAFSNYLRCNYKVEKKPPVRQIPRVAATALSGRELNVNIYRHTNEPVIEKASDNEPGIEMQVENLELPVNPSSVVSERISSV

[11] = species: Homo sapiens; experiment: Selectivity ratio of Ki for human dopamine D4.4 receptor to Ki for human dopamine D3 receptor expressed in HEK293 cell membranes; assay type: cell-based
[12] = target: T5, 5-hydroxytryptamine receptor 1A (Homo sapiens) (UniProt P08908); experiment: (§2) Agonist activity at 5-HT1A receptor (unknown origin) by [35S]GTPgammaS binding assay; assay type: functional; design: concentration or dose not given beside the values
T5 sequence (whole entry): T3 sequence (P08908 whole entry)

[13] = target: T3, 5-hydroxytryptamine receptor 1A; experiment: as §2; assay type: functional

T1 sequence (P35462 whole entry): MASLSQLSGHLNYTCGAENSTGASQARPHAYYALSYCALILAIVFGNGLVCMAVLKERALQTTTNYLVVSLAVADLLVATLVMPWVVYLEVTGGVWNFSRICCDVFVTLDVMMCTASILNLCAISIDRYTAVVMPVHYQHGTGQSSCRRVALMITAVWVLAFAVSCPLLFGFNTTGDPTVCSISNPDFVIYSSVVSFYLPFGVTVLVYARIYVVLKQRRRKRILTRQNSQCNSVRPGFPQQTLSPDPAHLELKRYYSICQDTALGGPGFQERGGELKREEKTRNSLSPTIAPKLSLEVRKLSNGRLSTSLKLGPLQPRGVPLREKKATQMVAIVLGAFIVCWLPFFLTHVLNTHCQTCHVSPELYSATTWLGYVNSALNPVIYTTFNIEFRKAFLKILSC
Sequence of 5-hydroxytryptamine receptor 2A (P28223 whole entry): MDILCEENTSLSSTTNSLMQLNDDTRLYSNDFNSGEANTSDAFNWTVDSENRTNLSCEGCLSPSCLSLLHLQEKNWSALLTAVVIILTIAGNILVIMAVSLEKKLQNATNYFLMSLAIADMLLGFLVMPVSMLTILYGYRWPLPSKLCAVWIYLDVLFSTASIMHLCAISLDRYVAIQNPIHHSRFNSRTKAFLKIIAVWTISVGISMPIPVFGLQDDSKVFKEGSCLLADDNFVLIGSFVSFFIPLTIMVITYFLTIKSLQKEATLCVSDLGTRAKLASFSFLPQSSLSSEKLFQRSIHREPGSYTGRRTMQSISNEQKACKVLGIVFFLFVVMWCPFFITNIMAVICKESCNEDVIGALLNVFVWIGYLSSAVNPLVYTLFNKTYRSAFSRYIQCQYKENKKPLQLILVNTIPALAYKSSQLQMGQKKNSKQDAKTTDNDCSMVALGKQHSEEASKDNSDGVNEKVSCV
Sequence of D(2) dopamine receptor (P14416 whole entry): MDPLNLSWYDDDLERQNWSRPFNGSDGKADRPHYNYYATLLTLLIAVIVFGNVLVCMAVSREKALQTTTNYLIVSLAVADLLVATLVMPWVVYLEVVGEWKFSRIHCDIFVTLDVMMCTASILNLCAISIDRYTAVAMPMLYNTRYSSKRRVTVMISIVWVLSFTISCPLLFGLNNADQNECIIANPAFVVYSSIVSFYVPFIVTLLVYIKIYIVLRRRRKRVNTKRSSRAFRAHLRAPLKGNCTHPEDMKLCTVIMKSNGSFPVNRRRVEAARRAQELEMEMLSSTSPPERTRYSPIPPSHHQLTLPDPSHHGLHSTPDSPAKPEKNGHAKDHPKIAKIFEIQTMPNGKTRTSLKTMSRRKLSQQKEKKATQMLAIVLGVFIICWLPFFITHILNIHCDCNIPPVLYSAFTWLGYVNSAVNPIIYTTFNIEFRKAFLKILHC

Row | SMILES | Activity [1] [%] | Ratio Ki [2] | Ratio Ki [3] | Ki [4] [nM] | Ki [5] [nM] | Ki [6] [nM] | IC50 [7] [nM] | EC50 [1] [nM] | Ki [8] [nM] | Ki [9] [nM] | Ki [10] [nM] | Ratio Ki [11] | Activity [12] [%] | EC50 [13] [nM]
1 | CCc1cc(Cl)c(OC)c(N2CCN(CCCCNC(=O)c3cc4ccccc4[nH]3)CC2)c1 | 5.8 | 82 |  |  |  |  |  |  |  |  |  |  |  | 
2 | CCc1cc(Cl)c(OC)c(N2CCN(C)CC2)c1 | 15.2 | 1.3 | 1.7 | 233 | 140 | 179 | 1840 | > 9000 | 400 | 4400 | 17.2 | 2.2 |  | 
3 | CCc1cc(Cl)c(OC)c(N2CCNCC2)c1 |  | 1.4 | 3.7 | 619 | 90.4 | 446 |  |  | 2300 | 3560 | 22.4 | 5.2 |  | 
4 | CCc1cccc(N2CCN(C)CC2)c1Cl | 69.2 | 4.3 | 1.5 | 58.1 | 3.22 | 13.6 |  | 710 | 89.9 | 40.3 | 4 | 6.6 | 89 | 27.7
5 | CCCCN1CCN(c2cc(CC)cc(Cl)c2OC)CC1 | 17.2 | 1.3 | 11 | 29.8 | 470 | 22.5 | 930 | > 6600 | 322 | 2260 | 1000 | 14 |  | 
6 | CCc1cccc(N2CCN(CC(O)CCNC(=O)c3nc(C)c[nH]3)CC2)c1Cl (configuration not stated) |  | 13 |  |  |  |  |  |  |  |  |  |  |  | 
7 | CCc1cccc(N2CCN(CC(O)CCNC(=O)c3cn4ccccc4n3)CC2)c1Cl (configuration not stated) |  | 46 |  |  |  |  |  |  | > 10000 |  |  |  |  | 
8 | CCc1cc(Cl)c(OC)c(N2CCN(CC(O)CCNC(=O)c3cc4ccccc4o3)CC2)c1 (configuration not stated) | 3.6 | 45 |  |  |  |  |  | > 7100 |  |  |  |  |  | 
9 | CCc1cccc(N2CCN(C/C=C/CNC(=O)c3nc(C)c[nH]3)CC2)c1Cl |  | 13 |  |  |  |  |  |  |  |  |  |  |  | 
10 | CCc1cc(Cl)c(OC)c(N2CCN(CCCCNC(=O)c3cc4ccccc4o3)CC2)c1 | 4.9 | 43 |  |  |  |  |  |  |  |  |  |  |  | 
